The record followed here is ChEMBL document CHEMBL4732051, “The discovery of potent small molecule activators of human STING” (Eur J Med Chem, 2021).

Calls of active or inactive are those of the source.

Data set [1] relates to Stimulator of interferon genes protein (Homo sapiens), Q86WV6 [R71H,G230A,R293Q]. The experiment in a line: Activation of human STING HAQ mutant expressed in HEK293T cells assessed as phosphorylation of IRF-3 at (Ser396) at 10 uM incubated for 2 hrs and measured by Western blot analysis. Format: cell-based. Particulars: filed as activator. An outline of the steps:
(§1)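 HEK293T clones stably carrying each human STING variant, picked by blasticidin selection and limiting dilution. 5 x 10^5 cells were exposed to compound at 10μM for 2 h, lysed in RIPA with phosphatase and protease inhibitors, and 10 μg protein run on 10% SDS-PAGE. Immunoblots probed for pSTING (Ser366), pIRF3 (Ser396), total STING, IRF3 and actin, detected by ECL.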
A general note: Immunoblotting shows a protein as a band on a membrane.

The target of the next data set is T1, Cytochrome P450 1A2 (Homo sapiens, UniProt P05177).
T1 sequence (P05177 whole entry): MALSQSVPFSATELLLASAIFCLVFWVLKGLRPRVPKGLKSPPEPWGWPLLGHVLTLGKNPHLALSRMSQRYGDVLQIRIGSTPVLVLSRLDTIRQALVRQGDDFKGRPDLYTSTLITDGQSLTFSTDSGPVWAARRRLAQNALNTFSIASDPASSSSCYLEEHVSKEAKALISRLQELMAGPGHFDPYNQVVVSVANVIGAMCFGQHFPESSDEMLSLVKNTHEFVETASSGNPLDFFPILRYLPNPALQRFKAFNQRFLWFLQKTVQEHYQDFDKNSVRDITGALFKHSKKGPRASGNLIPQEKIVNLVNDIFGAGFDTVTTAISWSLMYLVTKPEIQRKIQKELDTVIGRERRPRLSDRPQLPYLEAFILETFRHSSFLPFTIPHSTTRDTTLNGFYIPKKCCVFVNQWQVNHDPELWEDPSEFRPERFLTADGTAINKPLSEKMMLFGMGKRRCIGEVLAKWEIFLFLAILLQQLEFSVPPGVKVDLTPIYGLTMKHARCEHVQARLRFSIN
The data set can be described thus: Inhibition of CYP1A2 (unknown origin). Type of data set: ADME.

Data set [2] can be described thus: Half life in BALB/c mouse at 5 mg/kg, iv measured up to 24 hrs by LC-MS/MS analysis. Particulars: in vivo. Format: ADME, organism-based. An outline of the steps:
(§2)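 Overnight-fasted mice, n=3 per group, single dose by lateral tail vein (iv) or oral gavage (po). Retro-orbital blood under isoflurane at 2 min–24 h (iv) or 5 min–24 h (po). Plasma spun at 1500 x g, 15 min, 4 °C, stored -80 °C, then analysed by LCMS.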

Data set [3] deals with Stimulator of interferon genes protein (Homo sapiens), Q86WV6 [UNDEFINED MUTATION]. The experiment in a line: Activation of human STING R232 in human MDA-MB-468 cells assessed as phosphorylation at (Ser366) at 10 uM incubated for 2 hrs and measured by Western blot analysis. Type of data set: cell-based. Particulars: filed as activator. An outline of the steps:
(§3)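 Tumor cell lines or human primary cells carrying endogenous STING variants; STING KO cells as control. 10µM for 2 h, then lysed in RIPA with phosphatase and protease inhibitors. 10 μg protein on 10% SDS-PAGE, blotted for pSTING (Ser366), pIRF3 (Ser396), STING, IRF3 and actin, ECL detection.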

A further data set deals with Cytochrome P450 2D6 (Homo sapiens, UniProt P10635). The experiment in a line: Inhibition of CYP2D6 (unknown origin). Type of data set: ADME.
Chain of Cytochrome P450 2D6 (P10635 whole entry): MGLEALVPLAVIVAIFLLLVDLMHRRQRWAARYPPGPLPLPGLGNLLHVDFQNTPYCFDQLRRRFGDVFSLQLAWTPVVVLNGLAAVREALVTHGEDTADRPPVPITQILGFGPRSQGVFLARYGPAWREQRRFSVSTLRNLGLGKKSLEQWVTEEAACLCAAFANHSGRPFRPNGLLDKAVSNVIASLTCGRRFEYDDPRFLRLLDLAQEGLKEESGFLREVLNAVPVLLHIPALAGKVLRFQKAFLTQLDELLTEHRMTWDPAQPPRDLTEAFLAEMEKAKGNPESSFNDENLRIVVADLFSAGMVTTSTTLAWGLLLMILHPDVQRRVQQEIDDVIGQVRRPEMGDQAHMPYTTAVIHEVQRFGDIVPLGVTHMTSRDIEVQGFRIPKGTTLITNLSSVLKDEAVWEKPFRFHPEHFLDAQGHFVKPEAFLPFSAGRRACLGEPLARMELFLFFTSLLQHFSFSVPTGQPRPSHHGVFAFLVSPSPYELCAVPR
Data set [4] is described as follows: Stability in mouse plasma at 37 degC by LC-MS/MS analysis. Format: ADME, cell-free. An outline of the steps:
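Compound at 10 μM was incubated in mouse or human plasma at 37°C and its stability assessed.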

Data set [5] has as its target T2, Stimulator of interferon genes protein (Mus musculus) (UniProt Q3TBT3).
T2 sequence (whole entry): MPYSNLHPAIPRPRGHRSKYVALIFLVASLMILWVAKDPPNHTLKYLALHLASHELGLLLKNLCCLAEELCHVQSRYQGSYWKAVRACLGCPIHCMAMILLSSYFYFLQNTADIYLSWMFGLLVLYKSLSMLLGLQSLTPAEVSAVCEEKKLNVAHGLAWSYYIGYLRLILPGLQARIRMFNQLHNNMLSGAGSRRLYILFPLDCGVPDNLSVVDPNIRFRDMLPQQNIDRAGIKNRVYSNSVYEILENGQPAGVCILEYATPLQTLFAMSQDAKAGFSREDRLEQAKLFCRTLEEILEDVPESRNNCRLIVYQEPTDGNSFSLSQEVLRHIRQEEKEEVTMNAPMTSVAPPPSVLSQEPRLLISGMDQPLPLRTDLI
The experiment in a line: Activation of mouse STING.

Data set [6] relates to Stimulator of interferon genes protein (Homo sapiens), Q86WV6 [R71H,G230A,R293Q]. The experiment in a line: Induction of STING HAQ mutant (unknown origin) expressed in HEK293T cells assessed as increase in luciferase coupled ISG54-ISRE activity incubated for 18 hrs luciferase reporter gene assay. Type of data set: cell-based. Particulars: filed as activator. A general note: A reporter such as luciferase makes a cellular process visible.
Chain of Stimulator of interferon genes protein (Homo sapiens), Q86WV6 [R71H,G230A,R293Q] (Q86WV6 whole entry R71H/G230A/R293Q): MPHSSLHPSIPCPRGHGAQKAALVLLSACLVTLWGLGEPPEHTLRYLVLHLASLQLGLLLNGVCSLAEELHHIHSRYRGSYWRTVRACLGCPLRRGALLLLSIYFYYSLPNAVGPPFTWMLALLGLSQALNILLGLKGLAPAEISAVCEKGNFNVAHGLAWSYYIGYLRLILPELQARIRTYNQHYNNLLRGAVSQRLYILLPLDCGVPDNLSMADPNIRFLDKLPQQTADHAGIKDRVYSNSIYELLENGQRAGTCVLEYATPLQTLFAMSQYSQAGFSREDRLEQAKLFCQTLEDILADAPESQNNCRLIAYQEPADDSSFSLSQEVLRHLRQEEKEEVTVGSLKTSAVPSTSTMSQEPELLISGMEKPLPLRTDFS

For data set [7], the system named is Stimulator of interferon genes protein (Homo sapiens), Q86WV6 [G230A,R293Q]. The experiment in a line: Activation of human STING AQ mutant expressed in HEK293T cells assessed as phosphorylation at (Ser366) at 10 uM incubated for 2 hrs and measured by Western blot analysis. Particulars: filed as activator. Type of data set: cell-based. An outline of the steps:
as §1

The next data set deals with B16-F10. The experiment in a line: Cytotoxicity against mouse B16 F10 cells at 5 to 10 uM. Type of data set: cell-based. Particulars: b16-f10, 10 µM, dose 5-10 µM.
The nature of data set [8]: Cmax in BALB/c mouse at 10 mg/kg, po measured up to 24 hrs by LC-MS/MS analysis. Format: ADME, organism-based. More on the design: route oral, dose 10 mg/kg, time <=24. Particulars: in vivo. Put shortly: as §2
Data set [9] has as its system Stimulator of interferon genes protein (Homo sapiens), Q86WV6 [UNDEFINED MUTATION]. The experiment in a line: Activation of human STING R232 in human CCRF-SB cells assessed as phosphorylation at (Ser366) at 10 uM incubated for 2 hrs and measured by Western blot analysis. Type of data set: cell-based. Particulars: filed as activator. Put shortly: as §3
Data set [10] concerns the target Stimulator of interferon genes protein (Macaca fascicularis) (UniProt A0A2K5TV20). The data set can be described thus: Activation of cynomolgus monkey STING. Particulars: filed as activator.
A further data set has as its system HEK293T. The data set can be described thus: Induction of STING R232H mutant (unknown origin) expressed in HEK293T cells assessed as increase in luciferase coupled ISG54-ISRE activity incubated for 18 hrs luciferase reporter gene assay. Format: cell-based. Particulars: Homo sapiens, filed as activator.
Data set [11] deals with Stimulator of interferon genes protein (Homo sapiens), Q86WV6 [G230A,R293Q]. The experiment in a line: Induction of STING AQ mutant (unknown origin) expressed in HEK293T cells assessed as increase in luciferase coupled ISG54-ISRE activity incubated for 18 hrs luciferase reporter gene assay. Type of data set: cell-based. Particulars: filed as activator.
Chain of Stimulator of interferon genes protein (Homo sapiens), Q86WV6 [G230A,R293Q] (Q86WV6 whole entry G230A/R293Q): as the sequence (Q86WV6 whole entry R71H/G230A/R293Q) above, with H71R counted along it
The next data set addresses Cytochrome P450 3A4 (Homo sapiens, UniProt P08684). The data set can be described thus: Inhibition of CYP3A4 (unknown origin). Format: ADME.
In data set [12] the test system is Stimulator of interferon genes protein (Homo sapiens), Q86WV6 [G230A,R293Q]. The experiment in a line: Activation of human STING AQ mutant expressed in HEK293T cells assessed as phosphorylation of IRF-3 at (Ser396) at 10 uM incubated for 2 hrs and measured by Western blot analysis. Format: cell-based. Particulars: filed as activator. Put shortly: as §1
In data set [13] the test system is Stimulator of interferon genes protein (Homo sapiens), Q86WV6 [R71H,G230A,R293Q]. The experiment in a line: Activation of human STING HAQ mutant expressed in HEK293T cells assessed as phosphorylation at (Ser366) at 10 uM incubated for 2 hrs and measured by Western blot analysis. Particulars: filed as activator. Format: cell-based. An outline of the steps:
as §1

Data set [14] deals with Stimulator of interferon genes protein (Homo sapiens, UniProt Q86WV6). The experiment in a line: Activation of human STING in human PBMC cells assessed as induction of CCL20 expression at 10 uM measured by qt-PCR analysis. Type of data set: cell-based. Particulars: filed as activator. Put shortly: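 2 x 10^5 freshly isolated human PBMC from healthy donors, separated on Histopaque, given a single compound concentration. Harvested early (6 hr) or late (20h). Cytokine mRNA read by qRT-PCR as relative normalized expression (fold) against vehicle-treated cells.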
Chain of Stimulator of interferon genes protein (Q86WV6 whole entry): as the sequence (Q86WV6 whole entry R71H/G230A/R293Q) above, with H71R, A230G, Q293R counted along it

Chain of Stimulator of interferon genes protein (Homo sapiens), Q86WV6 [UNDEFINED MUTATION] (Q86WV6 whole entry, looked up, change not shown): as the sequence (Q86WV6 whole entry R71H/G230A/R293Q) above, with H71R, A230G, Q293R counted along it
Chain of Stimulator of interferon genes protein (Macaca fascicularis) (A0A2K5TV20 as listed by the source): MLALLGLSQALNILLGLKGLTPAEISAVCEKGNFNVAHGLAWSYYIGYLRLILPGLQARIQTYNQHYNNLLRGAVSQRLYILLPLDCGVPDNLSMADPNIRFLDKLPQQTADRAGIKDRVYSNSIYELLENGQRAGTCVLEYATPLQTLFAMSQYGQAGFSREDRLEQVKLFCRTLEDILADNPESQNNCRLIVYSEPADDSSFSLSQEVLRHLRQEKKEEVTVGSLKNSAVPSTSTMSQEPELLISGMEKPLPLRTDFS
Chain of Cytochrome P450 3A4 (P08684 whole entry): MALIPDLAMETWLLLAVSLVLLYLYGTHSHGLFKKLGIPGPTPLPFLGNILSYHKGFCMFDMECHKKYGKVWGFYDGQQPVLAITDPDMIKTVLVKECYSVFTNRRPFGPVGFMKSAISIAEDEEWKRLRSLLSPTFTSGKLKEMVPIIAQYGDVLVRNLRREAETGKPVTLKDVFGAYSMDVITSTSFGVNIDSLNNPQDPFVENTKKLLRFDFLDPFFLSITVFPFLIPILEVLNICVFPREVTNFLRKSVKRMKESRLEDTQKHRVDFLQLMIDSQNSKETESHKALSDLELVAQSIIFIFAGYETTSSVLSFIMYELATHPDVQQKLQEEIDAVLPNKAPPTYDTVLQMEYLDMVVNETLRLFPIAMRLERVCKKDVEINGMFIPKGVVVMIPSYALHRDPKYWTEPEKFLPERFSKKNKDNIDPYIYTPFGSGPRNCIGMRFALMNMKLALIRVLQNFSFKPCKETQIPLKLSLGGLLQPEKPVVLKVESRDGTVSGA

As usually defined, the half-life is the time needed for the level to fall by half in the phase considered. The Cmax is the peak of the concentration-time curve. Consider `CC1(C)C(=O)N(Cc2c(F)cccc2Cl)c2cc(C(=O)NCc3c(F)cc(F)cc3F)ccc21`, for which the result in data set [1], in data set [3], in data set [6], in [7], in [9] and in [10] was Active. The result (in the data set with HEK293T; in data set [11]; in data set [12]; in data set [13]; in data set [14]) was Active. In addition, the “inhibition (INH)” value against Cytochrome P450 1A2, at Cytochrome P450 2D6 and on Cytochrome P450 3A4 was “Not Active” each time. Moreover, the half-life in [2] is 1.41 h. Moreover, in [4], the Stabilty result was “Stable”. Further, the outcome in data set [5] was inactive. Further, the Activity entry in the data set with B16-F10 is given as “Non-Toxic”. In data set [8], this molecule returned a Cmax of 1720 ng/mL.
